Experimental data from ChEMBL document CHEMBL1126206, “Potential anti-AIDS naphthalenesulfonic acid derivatives. Synthesis and inhibition of HIV-1 induced cytopathogenesis and HIV-1 and HIV-2 reverse transcriptase activities” (J Med Chem, 1992).

How the values were obtained:
MT4 = assay: Evaluated for 50% antiviral effective concentration based on inhibition of HIV-1 (HTLV-IIIB) induced cytopathogenicity in MT-4 cells; type: functional, cell-based; settings: Homo sapiens
How it was run: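 MT-4 cells were infected with HIV-1 HTLV-IIIB at MOI 0.02 and cultured with a range of compound concentrations for 4 days. Viable cells were counted by MTT.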

[1] = Evaluated for 50% cytotoxic concentration based on reduction of viability of mock-infected cells; type: cell-based; settings: human, MT4 cells (mock-infected)
How it was run: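 Mock-infected MT-4 cells were cultured with a range of compound concentrations for 4 days, and viability was read by MTT.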

[2] = biological target: Human immunodeficiency virus type 1 reverse transcriptase (Human immunodeficiency virus 1, UniProt Q72547); assay: Inhibition of purified HIV-1 reverse transcriptase
How it was run: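 Recombinant dimeric RT expressed in E. coli (HIV-1 p66/p51, HIV-2 p68/p55), 0.08 μg per reaction; identical conditions for both enzymes. Buffer: 50 mM Tris-HCl pH 8.0, 150 mM KCl, 5 mM MgCl2, 0.5 mM EGTA, 5 mM DTT, 0.3 mM glutathione. Template-primer poly(rA)·oligo(dT)12-18 with 20 μM TTP plus [3H]TTP. Compound in DMSO or water. Incubated 1 h at 37 °C, stopped with EGTA. Incorporation read on DE-81 filters by scintillation.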

SMILES | EC50 (MT4) | CC50 [1] | IC50 [2]
Nc1ccc2c(S(=O)(=O)O)cc(S(=O)(=O)O)c(N)c2c1O | > 7.7 µM | 7.7 µM | –
O=S(=O)(O)c1cc(NS(=O)(=O)c2ccc(-c3ccc(S(=O)(=O)Nc4cc(S(=O)(=O)O)cc5cc(S(=O)(=O)O)cc(S(=O)(=O)O)c45)cc3)cc2)c2c(S(=O)(=O)O)cc(S(=O)(=O)O)cc2c1 | 36 µM | > 100 µM | > 849 µM
O=S(=O)(O)c1ccc(-c2ccc(S(=O)(=O)Nc3cc(S(=O)(=O)O)cc4cc(S(=O)(=O)O)cc(S(=O)(=O)O)c34)cc2)cc1 | > 100 µM | > 100 µM | > 1000 µM
CCCCCCCCCCCCCCCC(=O)Nc1cc(S(=O)(=O)O)cc2cc(S(=O)(=O)O)cc(S(=O)(=O)O)c12 | > 42 µM | 42 µM | 55 µM
CC(=O)Nc1cc(S(=O)(=O)O)cc2cc(S(=O)(=O)O)cc(S(=O)(=O)O)c12 | > 100 µM | > 100 µM | > 1000 µM
CC(=O)Nc1cc(S(=O)(=O)O)cc2cc(S(=O)(=O)O)cc(OC(C)=O)c12 | > 500 µM | > 500 µM | > 1000 µM
O=C(O)CCCC(=O)Nc1cc(S(=O)(=O)O)cc2cc(S(=O)(=O)O)cc(O)c12 | > 500 µM | > 500 µM | > 1000 µM
COc1cc(S(=O)(=O)O)cc2cc(S(=O)(=O)[O-])cc([N+](C)(C)C)c12 | > 500 µM | > 500 µM | > 1000 µM
COc1cc(S(=O)(=O)O)cc2cc(S(=O)(=O)O)cc(N(C)C)c12 | > 500 µM | > 500 µM | > 1000 µM
O=C(O)CCCCCCCCC(=O)Nc1cc(S(=O)(=O)O)cc2cc(S(=O)(=O)O)cc(O)c12 | 134 µM | > 500 µM | 135 µM
Nc1cc(S(=O)(=O)O)cc2cc(S(=O)(=O)O)cc(S(=O)(=O)O)c12 | > 100 µM | > 100 µM | > 1000 µM
O=C(CCCCCCCCCCC(=O)Nc1cc(S(=O)(=O)O)cc2cc(S(=O)(=O)O)cc(S(=O)(=O)O)c12)Nc1cc(S(=O)(=O)O)cc2cc(S(=O)(=O)O)cc(S(=O)(=O)O)c12 | > 51 µM | > 100 µM | 136 µM
Nc1c(S(=O)(=O)O)cc2cc(S(=O)(=O)O)cc(O)c2c1O | > 12 µM | 12 µM | 162 µM
CC(=O)Oc1cc(S(=O)(=O)O)cc2cc(S(=O)(=O)O)cc(OC(C)=O)c12 | > 461 µM | 461 µM | > 1000 µM
CC(=O)Oc1cc(S(=O)(=O)O)cc2cc(S(=O)(=O)O)c(N=Nc3ccccc3)c(OC(C)=O)c12 | > 500 µM | > 500 µM | > 1000 µM
O=C(O)c1cc(NS(=O)(=O)c2ccc(-c3ccc(S(=O)(=O)Nc4cc(C(=O)O)c(O)c(S(=O)(=O)O)c4)cc3)cc2)cc(S(=O)(=O)O)c1O | 52.5 µM | 247 µM | 427 µM
CCCCCCCCCCCCCCCC(=O)Nc1cc(S(=O)(=O)O)cc2cc(S(=O)(=O)O)cc(O)c12 | 37 µM | 250 µM | –
CCCCCCCCCCCCCCCC(=O)Oc1cc(S(=O)(=O)O)cc2cc(S(=O)(=O)O)cc(OC(=O)CCCCCCCCCCCCCCC)c12 | > 15 µM | 15 µM | –
O=C(Nc1cc(S(=O)(=O)O)cc2cc(S(=O)(=O)O)cc(O)c12)c1ccccc1 | 358 µM | > 500 µM | 464 µM
CC(=O)Nc1cc(S(=O)(=O)O)cc2cc(S(=O)(=O)O)cc(O)c12 | 53 µM | 402 µM | 243 µM
Nc1ccc2cc(S(=O)(=O)O)cc(S(=O)(=O)O)c2c1 | > 500 µM | > 500 µM | > 1000 µM
O=S(=O)(O)c1cc(S(=O)(=O)O)c2cc(NS(=O)(=O)c3ccc(-c4ccc(S(=O)(=O)Nc5ccc6cc(S(=O)(=O)O)cc(S(=O)(=O)O)c6c5)cc4)cc3)ccc2c1 | 29.5 µM | > 500 µM | 125 µM
O=C(CCCCCCCCC(=O)Nc1cc(S(=O)(=O)O)cc2cc(S(=O)(=O)O)cc(O)c12)Nc1cc(S(=O)(=O)O)cc2cc(S(=O)(=O)O)cc(O)c12 | 9.7 µM | 288 µM | 52 µM
Nc1cc(S(=O)(=O)O)cc2cc(S(=O)(=O)O)cc(O)c12 | > 529 µM | 529 µM | > 1000 µM
Nc1cc(S(=O)(=O)O)c2ccccc2c1N | > 189 µM | 189 µM | 50 µM
O=S(=O)(O)c1cc(O)c2c(O)cc(S(=O)(=O)O)cc2c1 [CHROMOTROPATE] | > 1180 µM | 1180 µM | –
Cc1ccc(C(=O)Nc2ccc(S(=O)(=O)O)c3cc(S(=O)(=O)O)cc(S(=O)(=O)O)c23)cc1NC(=O)c1cccc(NC(=O)Nc2cccc(C(=O)Nc3cc(C(=O)Nc4ccc(S(=O)(=O)O)c5cc(S(=O)(=O)O)cc(S(=O)(=O)O)c45)ccc3C)c2)c1 [SURAMIN] | 8.2 µM | 250 µM | –
